Published values pooled from the literature.
Values after ≈ are worked out from the molar mass of the structure shown.

COc1ccc(NC(=O)c2c(Nc3ccccc3)sc(C(=O)NN=Cc3ccc(Cl)cc3)c2NC(C)=O)cc1  viability (HCT-116; cell growth or viability, SRB; 1 nM, 48 h): 101%
O=C(O)CN1C(=O)/C(=C/c2ccc(-c3ccc(N(c4ccccc4)c4ccccc4)cc3)cc2)NC1=S  MIC (Streptococcus mutans; microbial growth, broth dilution; ATCC25175): 62.5 mg/L (≈ 124 µM)
O=C1O[C@H]([C@@H](O)CO)C(O)=C1O  EC50 (DPPH scavenging, absorbance; 15 min): 34 µM
COc1ccc(NC(=O)c2c(Nc3ccccc3)sc(C#N)c2NC(=O)CNc2ccc(Br)cc2)cc1  viability (HCT-116; cell growth or viability, SRB; 1 nM, 48 h): 101%
Fc1ccc(Nc2c(-c3ccc(F)cn3)nc3ccccn23)cc1  EC50 (Leishmania infantum; parasite growth; 5 days, intracellular, amastigote): 12.6 µM
O=C1NC(=S)S/C1=C\c1ccc(-c2ccc(N(c3ccccc3)c3ccccc3)cc2)c2ccccc12  MBC (Streptococcus pyogenes; microbial killing, broth dilution; ATCC19615): > 1000 mg/L
Cc1cccc(-c2c(-c3ccccn3)nc3n2CCC3)c1  EC50 (Leishmania infantum; parasite growth; 5 days, intracellular, amastigote): 0.631 µM
COc1ccc(NC(=O)c2c(Nc3ccccc3)sc(C(=O)NN=Cc3ccc(C)cc3)c2NC(C)=O)cc1  viability (HCT-116; cell growth or viability, SRB; 0.1 µM, 48 h): 80.5%
NC(=O)N1c2ccccc2C=Cc2ccccc21  ED50 (MES seizures; rat; oral): 10.9 mg/kg
COc1ccc(C=NNC(=O)c2sc(Nc3ccccc3)c(C(=O)Nc3ccc(OC)cc3)c2NC(C)=O)cc1  viability (HCT-116; cell growth or viability, SRB; 10 nM, 48 h): 86.1%
CN(C)C(=O)c1ccc(-c2c(-c3ccccn3)nc3n2CCC3)cc1  EC50 (Leishmania infantum; parasite growth; 5 days, intracellular, amastigote): 39.8 µM
O=C(O)CN1C(=O)/C(=C/c2ccc(-c3ccc(N(c4ccccc4)c4ccccc4)cc3)c3ccccc23)SC1=S  MBC (Streptococcus mutans; microbial killing, broth dilution; ATCC25175): > 1000 mg/L
COc1ccc(NC(=O)c2c(Nc3ccccc3)sc(C(=O)NN=Cc3ccc(OC)c(O)c3)c2NC(C)=O)cc1  viability (HCT-116; cell growth or viability, SRB; 10 µM, 48 h): 35.6%
N#Cc1ccc(-c2c(-c3ccccn3)nc3n2CCC3)cc1  EC50 (Leishmania infantum; parasite growth; 5 days, intracellular, amastigote): 31.6 µM
COc1ccc2occ(/C=C/c3cc(OC)c(OC)c(OC)c3)c(=O)c2c1  CC50 (HSC-2; cell growth or viability, MTT; 21 h): 5.1 µM
CS(=O)(=O)c1ccc2nc(-c3ccccn3)c(Nc3ccc(F)cc3)n2c1  IC50 (Leishmania infantum; parasite growth; intracellular, amastigote): 32.5 µM
COc1ccc(NC(=O)c2c(Nc3ccccc3)sc(C#N)c2NC(=O)CNc2ccc(Cl)cc2)cc1  viability (HCT-116; cell growth or viability, SRB; 1 µM, 48 h): 60.1%
O=C1NC(=S)N/C1=C\c1ccc(-c2ccc(N(c3ccccc3)c3ccccc3)cc2)cc1  MBC (Streptococcus pyogenes; microbial killing, broth dilution; ATCC19615): > 1000 mg/L
CCCN(c1ccc(F)cc1)c1c(-c2ccccn2)nc2ccccn12  EC50 (Leishmania infantum; parasite growth; 5 days, intracellular, amastigote): 1.58 µM
O=C(O)CN1C(=O)/C(=C/c2c3ccccc3c(-c3ccc(N(c4ccccc4)c4ccccc4)cc3)c3ccccc23)NC1=S  MBC (Streptococcus mutans; microbial killing, broth dilution; ATCC25175): > 1000 mg/L
COc1ccc(NC(=O)c2c(Nc3ccccc3)sc(C#N)c2NC(=O)CNc2ccccc2Cl)cc1  viability (HCT-116; cell growth or viability, SRB; 0.1 µM, 48 h): 64.3%
Cc1ccc2nc(-c3ccccc3)c(CNc3ccc(F)cc3)n2c1  IC50 (Leishmania infantum; parasite growth; intracellular, amastigote): > 64 µM
COc1ccc(NC(=O)c2c(Nc3ccccc3)sc(C#N)c2NC(=O)CNc2ccc([N+](=O)[O-])cc2)cc1  viability (HCT-116; cell growth or viability, SRB; 10 nM, 48 h): 92.4%
O=C(O)CN1C(=O)/C(=C/c2ccc(-c3ccc(N(c4ccccc4)c4ccccc4)cc3)cc2)SC1=S  MIC (Streptococcus pyogenes; microbial growth, broth dilution; ATCC19615): 15.6 mg/L (≈ 29.8 µM)
COc1ccc(/C=C/c2coc3ccc(OC)cc3c2=O)cc1  CC50 (HSC-2; cell growth or viability, MTT; 21 h): 2.5 µM
COc1cccc(-c2nc3ccccn3c2Nc2ccc(F)cc2)n1  EC50 (Leishmania infantum; parasite growth; 5 days, intracellular, amastigote): > 63.1 µM
O=C(O)CN1C(=O)/C(=C/c2c3ccccc3c(-c3ccc(N(c4ccccc4)c4ccccc4)cc3)c3ccccc23)SC1=S  MIC (Streptococcus mutans; microbial growth, broth dilution; ATCC25175): > 1000 mg/L
